Calls of active or inactive are those of the source. No cut-off for these calls is given here.
Key:
[1] = target: T1, Nicotinamide N-methyltransferase (Homo sapiens, UniProt P40261); experiment: Inhibition of recombinant full length human NNMT measured for 30 mins by SAHH-coupled fluorescence assay
T1 sequence (P40261 whole entry): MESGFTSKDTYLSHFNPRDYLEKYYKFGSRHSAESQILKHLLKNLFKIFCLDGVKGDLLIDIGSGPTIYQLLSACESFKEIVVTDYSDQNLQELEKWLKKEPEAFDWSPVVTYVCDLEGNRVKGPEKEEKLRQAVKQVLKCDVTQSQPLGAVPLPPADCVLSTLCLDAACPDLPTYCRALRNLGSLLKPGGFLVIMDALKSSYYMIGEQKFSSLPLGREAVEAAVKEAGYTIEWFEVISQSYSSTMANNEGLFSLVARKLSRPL
Method in brief: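 Compound at 0.1–100 µM. Fluorescence (ex 360, em 528 nm) followed for 30 min; rates taken from initial linear slopes and expressed as % activity. IC50 from a four-parameter logistic fit; SD from three independent experiments.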

[2] = target: DNA (cytosine-5)-methyltransferase 1 (Homo sapiens, UniProt P26358); experiment: Inhibition of DNMT1 (unknown origin) using [3H]-SAM assessed as inhibition of dsDNA methylation after 1 hr by scintillation proximity assay
Sequence of DNA (cytosine-5)-methyltransferase 1 (P26358 whole entry): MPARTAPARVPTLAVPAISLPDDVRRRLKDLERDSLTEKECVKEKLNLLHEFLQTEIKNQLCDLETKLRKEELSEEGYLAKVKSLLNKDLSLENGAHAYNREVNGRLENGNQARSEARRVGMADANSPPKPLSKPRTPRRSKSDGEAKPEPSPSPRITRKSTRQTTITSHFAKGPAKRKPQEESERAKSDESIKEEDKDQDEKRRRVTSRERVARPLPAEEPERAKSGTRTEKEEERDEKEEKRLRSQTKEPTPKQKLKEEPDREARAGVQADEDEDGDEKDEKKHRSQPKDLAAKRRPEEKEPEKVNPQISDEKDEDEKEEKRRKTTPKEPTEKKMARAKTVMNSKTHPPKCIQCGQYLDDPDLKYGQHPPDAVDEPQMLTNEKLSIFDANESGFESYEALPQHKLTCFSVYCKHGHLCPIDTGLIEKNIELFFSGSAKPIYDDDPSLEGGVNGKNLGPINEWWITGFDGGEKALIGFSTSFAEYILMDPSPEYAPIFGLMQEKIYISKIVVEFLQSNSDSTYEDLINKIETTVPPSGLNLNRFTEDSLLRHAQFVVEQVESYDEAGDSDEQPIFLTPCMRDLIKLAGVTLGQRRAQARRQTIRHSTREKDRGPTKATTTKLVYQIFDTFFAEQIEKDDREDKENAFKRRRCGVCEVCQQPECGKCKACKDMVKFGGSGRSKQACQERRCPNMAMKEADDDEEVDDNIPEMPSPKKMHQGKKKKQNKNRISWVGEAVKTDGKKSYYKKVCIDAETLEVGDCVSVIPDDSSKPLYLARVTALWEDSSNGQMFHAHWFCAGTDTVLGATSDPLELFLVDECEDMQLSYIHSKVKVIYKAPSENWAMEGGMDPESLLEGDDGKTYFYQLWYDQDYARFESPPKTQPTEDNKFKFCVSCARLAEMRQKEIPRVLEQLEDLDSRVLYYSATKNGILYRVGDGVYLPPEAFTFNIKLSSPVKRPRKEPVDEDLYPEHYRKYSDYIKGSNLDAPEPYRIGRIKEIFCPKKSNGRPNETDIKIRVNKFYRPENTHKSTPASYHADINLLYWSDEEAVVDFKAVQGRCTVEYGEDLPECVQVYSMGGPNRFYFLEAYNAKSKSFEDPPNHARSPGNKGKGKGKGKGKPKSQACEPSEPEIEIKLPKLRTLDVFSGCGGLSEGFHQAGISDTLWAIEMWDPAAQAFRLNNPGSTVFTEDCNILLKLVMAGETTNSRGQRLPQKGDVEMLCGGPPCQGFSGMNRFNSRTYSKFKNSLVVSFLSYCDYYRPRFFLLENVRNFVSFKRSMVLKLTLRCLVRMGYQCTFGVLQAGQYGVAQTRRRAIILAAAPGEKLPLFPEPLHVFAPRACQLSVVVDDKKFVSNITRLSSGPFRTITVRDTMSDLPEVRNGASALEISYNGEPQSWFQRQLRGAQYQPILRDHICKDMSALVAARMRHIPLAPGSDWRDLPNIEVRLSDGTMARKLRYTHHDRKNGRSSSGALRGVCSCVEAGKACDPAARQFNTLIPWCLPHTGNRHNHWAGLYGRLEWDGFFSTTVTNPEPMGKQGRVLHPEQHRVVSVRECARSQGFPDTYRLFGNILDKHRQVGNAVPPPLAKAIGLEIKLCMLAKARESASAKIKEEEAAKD
Method in brief: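 Incubated 1 h at 37 °C, quenched with guanidine HCl, then counted on a Flashplate. IC50 was taken at the SAM Km and converted to Ki as IC50/2.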

[3] = target: Protein arginine N-methyltransferase 3 (Homo sapiens, UniProt O60678); experiment: Inhibition of PRMT3 (unknown origin) using [3H]SAM assessed as inhibition of biotinylated-H4 (1 to 24 amino acid residues) methylation after 1 hr by scintillation proximity assay
Sequence of Protein arginine N-methyltransferase 3 (O60678 whole entry, the tested form may be a part): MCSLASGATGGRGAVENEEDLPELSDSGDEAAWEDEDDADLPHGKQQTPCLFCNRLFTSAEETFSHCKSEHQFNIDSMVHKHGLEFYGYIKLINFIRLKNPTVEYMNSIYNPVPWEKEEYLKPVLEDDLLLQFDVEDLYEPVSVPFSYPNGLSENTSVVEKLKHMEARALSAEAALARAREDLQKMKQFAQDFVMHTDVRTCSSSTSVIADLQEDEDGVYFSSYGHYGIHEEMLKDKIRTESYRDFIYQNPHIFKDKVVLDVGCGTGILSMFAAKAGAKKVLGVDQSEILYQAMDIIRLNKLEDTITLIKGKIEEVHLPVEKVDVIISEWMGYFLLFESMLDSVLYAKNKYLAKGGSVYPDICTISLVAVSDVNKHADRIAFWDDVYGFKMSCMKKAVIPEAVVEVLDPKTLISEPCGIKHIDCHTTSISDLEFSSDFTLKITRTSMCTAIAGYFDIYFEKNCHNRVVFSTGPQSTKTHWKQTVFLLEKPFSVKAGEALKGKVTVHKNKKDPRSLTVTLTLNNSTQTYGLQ

[4] = target: Protein arginine N-methyltransferase 5 (Homo sapiens, UniProt O14744); experiment: Inhibition of PRMT5 (unknown origin) using [3H]SAM after 1 hr by scintillation proximity assay
Sequence of Protein arginine N-methyltransferase 5 (O14744 whole entry): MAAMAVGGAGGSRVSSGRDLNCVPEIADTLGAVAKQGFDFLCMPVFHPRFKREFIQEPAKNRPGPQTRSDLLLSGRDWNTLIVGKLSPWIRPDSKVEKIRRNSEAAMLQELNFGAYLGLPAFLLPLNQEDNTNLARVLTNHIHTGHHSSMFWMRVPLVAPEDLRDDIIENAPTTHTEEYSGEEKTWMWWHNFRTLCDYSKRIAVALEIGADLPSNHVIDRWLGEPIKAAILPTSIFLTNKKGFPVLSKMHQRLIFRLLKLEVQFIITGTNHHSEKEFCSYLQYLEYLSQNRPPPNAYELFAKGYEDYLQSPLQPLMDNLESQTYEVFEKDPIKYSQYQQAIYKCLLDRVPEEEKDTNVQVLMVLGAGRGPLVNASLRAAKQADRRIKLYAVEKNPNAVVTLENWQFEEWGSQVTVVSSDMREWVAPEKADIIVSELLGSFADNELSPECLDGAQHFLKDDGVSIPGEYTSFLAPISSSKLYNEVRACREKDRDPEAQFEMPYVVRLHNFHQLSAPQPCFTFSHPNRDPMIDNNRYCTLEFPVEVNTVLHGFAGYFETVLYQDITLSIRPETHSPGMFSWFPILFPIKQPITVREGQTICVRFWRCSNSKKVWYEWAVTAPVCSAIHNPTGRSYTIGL
Method in brief: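 Triplicates, 1 h at room temperature, compound at 100 nM–100 µM. Guanidine quench, then Flashplate counting. Ki calculated as IC50/2.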

[5] = target: T2, Histone-lysine N-methyltransferase EHMT2 (Homo sapiens) (UniProt Q96KQ7); experiment: Inhibition of G9a (unknown origin) using [3H]SAM assessed as inhibition of biotinylated-H3 (1 to 25 amino acid residues) methylation after 1 hr by scintillation proximity assay
T2 sequence (whole entry): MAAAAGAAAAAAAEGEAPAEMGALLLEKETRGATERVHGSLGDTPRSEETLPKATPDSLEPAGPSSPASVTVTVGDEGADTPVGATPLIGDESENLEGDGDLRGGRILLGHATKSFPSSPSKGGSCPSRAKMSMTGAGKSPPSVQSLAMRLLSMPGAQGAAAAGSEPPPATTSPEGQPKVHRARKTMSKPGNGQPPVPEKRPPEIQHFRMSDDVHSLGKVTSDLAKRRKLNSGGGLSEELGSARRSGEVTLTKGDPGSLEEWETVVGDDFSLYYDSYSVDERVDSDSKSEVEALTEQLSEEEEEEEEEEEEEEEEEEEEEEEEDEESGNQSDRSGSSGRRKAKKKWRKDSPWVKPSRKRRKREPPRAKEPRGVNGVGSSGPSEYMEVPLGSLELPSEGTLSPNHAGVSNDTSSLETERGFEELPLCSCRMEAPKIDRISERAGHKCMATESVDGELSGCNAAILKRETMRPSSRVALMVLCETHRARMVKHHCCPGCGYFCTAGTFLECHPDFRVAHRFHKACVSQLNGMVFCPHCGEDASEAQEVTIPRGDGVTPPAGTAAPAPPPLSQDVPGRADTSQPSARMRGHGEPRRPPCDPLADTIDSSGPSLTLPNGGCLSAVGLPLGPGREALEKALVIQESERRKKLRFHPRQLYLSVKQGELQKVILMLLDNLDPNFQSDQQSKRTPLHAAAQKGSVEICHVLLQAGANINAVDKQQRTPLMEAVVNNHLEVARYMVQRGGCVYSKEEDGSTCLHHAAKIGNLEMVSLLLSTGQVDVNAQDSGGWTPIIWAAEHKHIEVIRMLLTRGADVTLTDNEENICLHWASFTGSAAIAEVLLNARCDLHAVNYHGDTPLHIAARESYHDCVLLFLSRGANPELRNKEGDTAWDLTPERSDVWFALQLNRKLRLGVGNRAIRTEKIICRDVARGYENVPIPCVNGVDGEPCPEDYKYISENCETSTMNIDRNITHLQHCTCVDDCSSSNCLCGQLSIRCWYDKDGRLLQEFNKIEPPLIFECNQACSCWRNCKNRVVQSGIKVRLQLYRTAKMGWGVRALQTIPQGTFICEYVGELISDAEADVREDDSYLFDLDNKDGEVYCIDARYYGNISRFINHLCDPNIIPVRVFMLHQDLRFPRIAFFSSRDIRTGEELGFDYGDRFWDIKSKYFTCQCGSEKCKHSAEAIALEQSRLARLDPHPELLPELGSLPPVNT
Method in brief: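 Triplicates, 1 h at room temperature. Guanidine HCl stop, then Flashplate CPM. Compound at 100 nM–100 µM. Activity normalised to no-compound (100%) and no-enzyme (0%) controls. Ki = IC50/2.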

[6] = target: T3, Histone-lysine N-methyltransferase SETD7 (Homo sapiens) (UniProt Q8WTS6); experiment: Inhibition of SETD7 (unknown origin) using [3H]SAM assessed as inhibition of biotinylated-H3 (1 to 25 amino acid residues) methylation at 0.1 to 100 uM after 1 hr by scintillation proximity assay
T3 sequence (whole entry): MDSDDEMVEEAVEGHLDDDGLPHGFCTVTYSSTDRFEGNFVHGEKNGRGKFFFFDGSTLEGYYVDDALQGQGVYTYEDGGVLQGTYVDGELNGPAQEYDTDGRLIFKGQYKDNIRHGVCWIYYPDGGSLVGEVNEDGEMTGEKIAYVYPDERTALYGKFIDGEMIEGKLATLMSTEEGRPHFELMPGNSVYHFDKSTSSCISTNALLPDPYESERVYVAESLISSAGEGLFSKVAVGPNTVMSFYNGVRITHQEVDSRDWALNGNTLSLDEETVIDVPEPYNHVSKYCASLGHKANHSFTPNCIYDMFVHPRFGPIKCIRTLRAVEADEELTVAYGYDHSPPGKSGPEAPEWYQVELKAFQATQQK
Method in brief: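 Triplicates, 1 h at room temperature, compound at 100 nM–100 µM. Guanidine HCl stop, then Flashplate CPM normalised to controls. Ki = IC50/2.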

[7] = target: Histone-lysine N-methyltransferase SUV39H2 (Homo sapiens) (UniProt Q9H5I1); experiment: Inhibition of SUV39H2 (unknown origin) using [3H]SAM assessed as inhibition of biotinylated-H3 (1 to 25 amino acid residues) methylation at 0.1 to 100 uM after 1 hr by scintillation proximity assay
Sequence of Histone-lysine N-methyltransferase SUV39H2 (Homo sapiens) (Q9H5I1 whole entry, the tested form may be a part): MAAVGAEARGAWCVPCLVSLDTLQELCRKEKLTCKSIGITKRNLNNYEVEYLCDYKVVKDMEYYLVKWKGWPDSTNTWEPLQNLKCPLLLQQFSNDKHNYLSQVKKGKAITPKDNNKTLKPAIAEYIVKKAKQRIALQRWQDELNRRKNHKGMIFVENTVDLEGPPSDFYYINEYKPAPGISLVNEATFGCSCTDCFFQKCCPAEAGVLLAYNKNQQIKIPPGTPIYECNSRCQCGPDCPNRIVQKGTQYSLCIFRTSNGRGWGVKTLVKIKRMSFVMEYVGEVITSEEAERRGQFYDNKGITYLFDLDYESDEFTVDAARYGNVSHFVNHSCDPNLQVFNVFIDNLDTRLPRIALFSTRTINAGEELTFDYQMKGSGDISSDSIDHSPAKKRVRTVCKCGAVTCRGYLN
Method in brief: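 Triplicate 1 h room-temperature reactions with compound at 100 nM–100 µM. Read on Flashplate after guanidine quench. Ki = IC50/2.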

[8] = target: T4, Histone-lysine N-methyltransferase EHMT1 (Homo sapiens) (UniProt Q9H9B1); experiment: Inhibition of EHMT1 (unknown origin) using [3H]SAM assessed as inhibition of biotinylated-H3 (1 to 25 amino acid residues) methylation at 0.1 to 100 uM after 1 hr by scintillation proximity assay
T4 sequence (whole entry): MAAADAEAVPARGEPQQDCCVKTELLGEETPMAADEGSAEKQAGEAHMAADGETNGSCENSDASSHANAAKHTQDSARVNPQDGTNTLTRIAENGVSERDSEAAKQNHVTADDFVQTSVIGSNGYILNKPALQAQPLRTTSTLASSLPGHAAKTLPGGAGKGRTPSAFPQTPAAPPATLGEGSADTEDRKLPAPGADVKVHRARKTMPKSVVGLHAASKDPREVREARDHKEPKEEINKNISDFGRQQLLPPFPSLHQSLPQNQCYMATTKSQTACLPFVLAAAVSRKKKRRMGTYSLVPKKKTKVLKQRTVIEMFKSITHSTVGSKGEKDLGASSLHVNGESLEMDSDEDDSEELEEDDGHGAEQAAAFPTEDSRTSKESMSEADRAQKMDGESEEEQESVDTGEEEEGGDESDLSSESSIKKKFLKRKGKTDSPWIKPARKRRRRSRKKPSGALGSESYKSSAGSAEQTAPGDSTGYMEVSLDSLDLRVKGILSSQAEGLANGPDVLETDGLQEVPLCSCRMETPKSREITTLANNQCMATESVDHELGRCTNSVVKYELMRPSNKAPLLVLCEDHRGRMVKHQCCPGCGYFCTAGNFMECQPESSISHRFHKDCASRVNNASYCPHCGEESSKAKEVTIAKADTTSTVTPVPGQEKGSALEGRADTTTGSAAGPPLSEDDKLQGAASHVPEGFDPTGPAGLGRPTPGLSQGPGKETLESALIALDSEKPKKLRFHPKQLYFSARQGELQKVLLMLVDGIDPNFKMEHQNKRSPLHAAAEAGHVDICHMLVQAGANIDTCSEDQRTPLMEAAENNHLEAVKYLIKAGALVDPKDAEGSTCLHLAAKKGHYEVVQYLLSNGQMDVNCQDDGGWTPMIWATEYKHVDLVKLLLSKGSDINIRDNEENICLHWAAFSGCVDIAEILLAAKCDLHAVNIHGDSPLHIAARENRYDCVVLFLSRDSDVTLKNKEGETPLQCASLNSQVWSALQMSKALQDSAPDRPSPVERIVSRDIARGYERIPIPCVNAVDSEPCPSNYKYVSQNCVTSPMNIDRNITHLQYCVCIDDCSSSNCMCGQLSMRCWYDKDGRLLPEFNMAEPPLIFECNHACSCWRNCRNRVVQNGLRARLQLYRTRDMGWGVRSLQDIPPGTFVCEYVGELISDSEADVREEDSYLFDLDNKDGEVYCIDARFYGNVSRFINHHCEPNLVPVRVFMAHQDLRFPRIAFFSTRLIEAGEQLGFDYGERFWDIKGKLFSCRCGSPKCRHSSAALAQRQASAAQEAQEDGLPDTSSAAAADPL
Method in brief: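 Triplicates, 1 h at room temperature. Compound range 100 nM–100 µM. Guanidine stop, then Flashplate counting against no-compound and no-enzyme controls. Ki derived as IC50/2.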

[9] = target: Histone-lysine N-methyltransferase 2A (Homo sapiens) (UniProt Q03164); experiment: Inhibition of MLL1 (unknown origin) using [3H]SAM assessed as inhibition of biotinylated-H3 (1 to 25 amino acid residues) methylation at 0.1 to 100 uM after 1 hr by scintillation proximity assay
[10] = target: T5, N-lysine methyltransferase KMT5A (Homo sapiens) (UniProt Q9NQR1); experiment: Inhibition of SETD8 (unknown origin) using [3H]SAM assessed as inhibition of biotinylated-H4 (1 to 24 amino acid residues) methylation at 0.1 to 100 uM after 1 hr by scintillation proximity assay
T5 sequence (whole entry): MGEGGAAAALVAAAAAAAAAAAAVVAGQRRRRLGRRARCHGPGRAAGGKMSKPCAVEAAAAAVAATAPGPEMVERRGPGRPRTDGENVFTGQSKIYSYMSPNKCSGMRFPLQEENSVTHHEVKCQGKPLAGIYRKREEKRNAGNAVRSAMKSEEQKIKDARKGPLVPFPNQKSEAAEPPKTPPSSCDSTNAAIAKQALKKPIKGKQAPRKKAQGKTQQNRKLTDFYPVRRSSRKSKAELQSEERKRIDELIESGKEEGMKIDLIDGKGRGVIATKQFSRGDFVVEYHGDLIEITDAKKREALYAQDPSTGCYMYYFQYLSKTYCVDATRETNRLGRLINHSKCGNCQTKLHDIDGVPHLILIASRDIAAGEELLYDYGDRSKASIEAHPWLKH

Homo sapiens = organism: Homo sapiens; experiment: Inhibition of PRC2 complex (unknown origin) using [3H]SAM assessed as inhibition of biotinylated-H3 (21 to 44 amino acid residues) methylation at 0.1 to 100 uM after 1 hr by scintillation proximity assay

SMILES: Nc1ncnc2c1c(Br)cn2[C@@H]1O[C@H](CSCC[C@H](N)C(=O)O)[C@@H](O)[C@H]1O
- IC50 [1]: 1500 nM
- Ki [1]: 750 nM
- IC50 [2]: 1900 nM
- Ki [2]: 950 nM
- IC50 [3]: 2300 nM
- Ki [3]: 1150 nM
- IC50 [4]: 2300 nM
- Ki [4]: 1150 nM
- inhibition [5]: inactive
- inhibition [6]: inactive
- inhibition [7]: inactive
- inhibition [8]: inactive
- inhibition [9]: inactive
- inhibition [10]: inactive
- inhibition (Homo sapiens): inactive
